F508del corr: F508del CFTR correction, initial screen, CFBE line, single point. CFBE cells, YFP halide quenching; stimulated with forskolin plus potentiator P3; % fluorescence drop versus neutral controls. activity (quench increase), % at 7.58 µM. 350,000 compounds, 0.36% hits. AID 720511, 2013;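 active = mean added fluorescence quench of at least 8% versus neutral control, with both replicates also reaching 8%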;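 note: cells transiently co-express mutant CFTR-F508del with the halide-sensitive YFP; corrector assay measuring rescue of mutant channel to the surface after 24 h compound exposure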
Ecoli rRNA inh: reduced GFP signal of wild-type E. coli, primary screen, bacterial rRNA inhibitor project, GFP/RFP fluorescence, OD600, single point | E. coli WT GFP vs humanized-ribosome RFP mutants, 24 h; active compounds read low; DMSO median 0, no signal -100 | 350,000 compounds, 1.6% hits | GFP signal change (wild-type ribosome), % (concentration not given with the values);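 active = significant combined selectivity score with lowered wild-type GFP, culture density cut under 30%, mutant RFP and density less affected; inactive = any of these conditions unmet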
Cneo AK release: Cryptococcus neoformans cell lysis inducers, primary screen, AK release luminescence, single concentration; C. neoformans lysis, adenylate kinase release luminescence, 4 h; normalised: neutral wells 0, clomiphene wells 100; lysis activity, % at 15 µM; 360,000 compounds, 0.2% hits;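 active = mean lysis activity across replicates of at least 80%, whatever share of replicates individually reach that level; inactive = mean lysis activity below 80%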
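Material – log-phase Cryptococcus neoformans yeast cells · Input – 5 × 10^6 yeast cells/mL · Medium – fresh YPD growth medium · Doses – single compound concentration per well · Timing – static 4 h at 37 °C with compound, 1 h detection · Detection – adenylate kinase release luminescence · Read-out – signal increase indicating cell lysis · Control set – Clomiphene as positive lysis control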
HIV Env fusion: inhibitors of HIV-1 Env-driven cell-cell fusion, primary screen, HeLa-JRFL effector, CEM21 target cells, luciferase; inhibition, % at 12.3 µM; 360,000 compounds, 1.1% hits;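 active = mean replicate inhibition score of at least 50 and every replicate individually at or above 50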;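 note: 0% = plate neutral controls and 100% = maraviroc near 300 nM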
GSIS activator: GLuc luminescence reporter in INS-1E cells, primary screen for activators of glucose-dependent secretion of insulin; INS-1E GLuc reporter insulin secretion, 2-3 h; activation, % at 16.6 µM; 370,000 compounds, 0.61% hits; AID 743287, 2014;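 active = lowest replicate activation of at least 40%, so every replicate reaches that level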;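 note: 0% = median of neutral control wells and 100% = median of IBMX positive control wells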
miR122 inh: miR-122 Renilla sensor signal increase in Huh7, primary screen, miR-122 inhibitor project, cell-based, single point, plate reader; Huh7 miR-122 Renilla luciferase sensor, 48 h; neutral wells = 0, positive control = 100; activation (reporter increase), % at 12.5 µM; 340,000 compounds, 0.3% hits; AID 602342, 2012;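 active = mean replicate activation score at least 90 and every replicate individually at or above 90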;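 note: higher luciferase means less miR-122 activity so hits act as miR-122 inhibitors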
Active calls of the source: *; . = no result given; [ ] = remark or other dose. Most compounds without a hit are left out; they make up all but 3.1% or so of the library.

SMILES | F508del corr | Ecoli rRNA inh | Cneo AK release | HIV Env fusion | GSIS activator | miR122 inh
COc1ccc(CNC(=O)NCCc2c[nH]c3ccccc23)cc1 | 0 | -5 | -1 | -19 | -6 | -31
COc1cccc(-c2ccc3c(c2)[C@H]2[C@H](CCN2C(=O)c2ccccc2F)[C@@H](CO)N3C)c1 | -3 | -10 | 4 | . | -25 | 4[16.7 µM]
CC[C@H]1C/C=C\C[C@H](C(C)C)NC(=O)CCC(=O)N1 | . | 8 | . | . | 1 | .
C[C@@H]1CCCCO[C@H](CN(C)C(=O)Nc2ccc3c(c2)OCO3)[C@H](C)CN([C@@H](C)CO)C(=O)c2cc(NS(C)(=O)=O)ccc2O1 | -2 | -4 | 0 | -30[16.7 µM] | 3 | -9[16.7 µM]
C[C@H]1CN([C@@H](C)CO)C(=O)Cc2cc(NC(=O)Nc3ccc(C(F)(F)F)cc3)ccc2O[C@H]1CN(C)S(=O)(=O)c1cn(C)cn1 | 2 | 1 | 0 | 15[16.7 µM] | -15 | 7[16.7 µM]
O=C(Nc1ccccc1N1CCCCC1)c1cccc([N+](=O)[O-])c1 | 3 | -2 | . | 26 | -3 | .
C[C@H](NC(=O)Cc1cccc2ccccc12)C(=O)NCc1ccccc1 | 3 | -32* | . | 3 | -3 | .
C[C@@H]1CCCCO[C@@H](CN(C)Cc2ccc3c(c2)OCO3)[C@H](C)CN([C@@H](C)CO)C(=O)c2cc(NC(=O)c3ccccc3)ccc2O1 | -2 | -2 | 0 | 11[16.7 µM] | -17 | -2[16.7 µM]
Cc1cccc(C)c1OCC(O)CN1CCN(c2ccccc2)CC1 (stereo not given) | 5 | -29* | -1 | 3 | -17 | 0
O=C(Nc1cccc(-c2ccc(N3CCCCC3)nn2)c1)C(F)(F)F | -3 | -4 | -18 | 68* | 14 | -10
COc1ccc(Cl)cc1C(=O)NNC(=O)CCNS(=O)(=O)c1ccccc1 | 10* | -1 | -2 | -3 | -4 | 0
O=c1[nH]nc(-c2cccs2)c2ccccc12 | 2 | -2 | 5 | -8 | 172* | -9
O=S(=O)(Cc1ccccc1)N1CCCCN2[C@H](CO)[C@H](c3ccc(-c4cccnc4)cc3)[C@H]2C1 | 1 | -2 | 1 | . | -9 | 8[16.7 µM]
COc1ccc(-c2cc(C3CCN(c4cc(Cl)nc(N)n4)CC3)[nH]n2)cc1 | . | . | 1 | 94* | . | -23
C[C@@H]1CCCCO[C@H](CN(C)Cc2ccc3c(c2)OCO3)[C@@H](C)CN([C@@H](C)CO)C(=O)c2cc(NC(=O)c3ccccc3)ccc2O1 | 1 | 1 | 4 | -28[16.7 µM] | -30 | -8[16.7 µM]
COc1ccc(NC(=O)COc2cc(C)cc(C)c2)cc1S(=O)(=O)N1CCCCC1 | 3 | -3 | 5 | 61* | -12 | 9
O=C(COc1ccc2c(c1)C(=O)CC1(CCCCC1)O2)NCc1ccccc1 | . | . | 5 | 20 | . | 220*
O=C(C[C@H]1CC[C@H](NS(=O)(=O)c2ccccc2F)[C@H](CO)O1)NCCCN1CCOCC1 | -1 | -2 | -1 | 12[16.7 µM] | 6 | -2[16.7 µM]
CCCC(=O)Nc1ccc2c(c1)nc(CN1CCN(C(=O)OCC)CC1)n2CC | 12* | 0 | 1 | 1 | 2 | 9
Cc1c(C(=O)NNc2c(Cl)cccc2Cl)n(C)oc1=O | 0 | -22* | . | 21 | -6 | .
CCOC(=O)CN1C(=O)S/C(=C\c2ccc(-c3cccc(C(=O)O)c3C)o2)C1=O | -2 | -8 | 5 | -17 | 7 | -9
CCCNC(=O)Nc1ccc2c(c1)OC[C@H](C)N(S(C)(=O)=O)C[C@@H](C)[C@H](OC)CN(C)C2=O | -5 | 0 | . | . | 4 | .
O=S(=O)(Cc1cc(NCc2ccccc2)nc(-c2ccccn2)n1)c1ccccc1 | -1 | -39* | . | -38 | 13 | .
